High-throughput results: PubChem, several laboratories
Only some compounds are listed: those with a hit (about 4.7% of all), similar ones and a draw of the others.
MrgX1 antagonist: blocks BAM8-22 activation of human MrgX1 receptor; Q96LB2; MRGX1-HEK293 calcium flux, Fluo-4, BAM8-22 antagonism; active compounds read low; B-score at 10 µM; 310,000 compounds, 1.3% hits;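 active means calcium-response B-score plate-corrected more than 3 library SD below zero, starting fluorescence within 5 deviations, no agonist response on first addition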;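 further: peak minus trough fluorescence over baseline after final BAM8-22 challenge near maximal dose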
MrgX1 ag: human MrgX1 receptor agonism, primary screen; MrgX1-HEK293 cells, Fluo-4 calcium fluorescence, agonist mode; active compounds read high; AID 588627; 310,000 compounds, 0.44% hits; B-score at 10 µM;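 active means calcium response B-score plate-corrected fluorescence ratio at least 3 library SD, with starting fluorescence B-score inside 5 SD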
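Test system: HEK293 cells stably expressing human MrgX1 receptor; amount: 15,000 cells per well; doses: compound delivered in addition one of three; times: overnight plating before 1 h dye loading; detection: Fluo-4 NW calcium-flux fluorescence, kinetic read; read-out basis: B-scored fluorescence response ratio; controls: positive and negative controls per plate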
MrgX1 PAM: allosterically activates human MrgX1 receptor signaling. 310,000 compounds, 0.63% hits. MrgX1-HEK293, Fluo-4 calcium flux, FDSS; active compounds read high. B-score at 10 µM;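 active means plate-corrected calcium response at least 3 library SD above typical, normal starting fluorescence, not activating the receptor alone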;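 further: compound read alongside a low EC10 to EC30 dose of BAM8-22 agonist; peak minus trough fluorescence over baseline measured at the second addition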
RGS4 pot: RGS4 potentiation or activation. HEK293 M3R/inducible RGS4, carbachol calcium flux Fluo4; active compounds read low. B-score at 10 µM. 310,000 compounds, 0.92% hits;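 active means B-score of the integrated calcium signal more than 4 SD below the library mean, with starting fluorescence not abnormally high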;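 further: negative B-score means reduced calcium response which marks RGS4 activation or potentiation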
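test system = M3R-expressing HEK293 line, RGS4 induced by doxycycline | probe or stimulus = carbachol at ECmax as muscarinic agonist stimulus | timing = dye loading 30 min 37 °C, buffer rest 30 min RT | signal = calcium dye Fluo4 fluorescence | evaluation = B score from integrated fluorescence ratio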
Cl transport mod: modulators of human KCC2 chloride dependent transport; Q9H2X9; 190,000 compounds, 2.2% hits; KCC2 cells, thallium flux FluoZin-2 fluorescence; AID 1456; B-score of Tl+ flux slope (higher = more flux/activation; lower = inhibition) at 10 µM;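 active means thallium flux slope and its plate-corrected score both differing from the plate sample mean at a set confidence after two filtering rounds, in either direction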;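 further: slope of fluorescence scaled to starting intensity during 10 to 20 s after thallium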
Target sequence (Q9H2X9 whole entry, looked up): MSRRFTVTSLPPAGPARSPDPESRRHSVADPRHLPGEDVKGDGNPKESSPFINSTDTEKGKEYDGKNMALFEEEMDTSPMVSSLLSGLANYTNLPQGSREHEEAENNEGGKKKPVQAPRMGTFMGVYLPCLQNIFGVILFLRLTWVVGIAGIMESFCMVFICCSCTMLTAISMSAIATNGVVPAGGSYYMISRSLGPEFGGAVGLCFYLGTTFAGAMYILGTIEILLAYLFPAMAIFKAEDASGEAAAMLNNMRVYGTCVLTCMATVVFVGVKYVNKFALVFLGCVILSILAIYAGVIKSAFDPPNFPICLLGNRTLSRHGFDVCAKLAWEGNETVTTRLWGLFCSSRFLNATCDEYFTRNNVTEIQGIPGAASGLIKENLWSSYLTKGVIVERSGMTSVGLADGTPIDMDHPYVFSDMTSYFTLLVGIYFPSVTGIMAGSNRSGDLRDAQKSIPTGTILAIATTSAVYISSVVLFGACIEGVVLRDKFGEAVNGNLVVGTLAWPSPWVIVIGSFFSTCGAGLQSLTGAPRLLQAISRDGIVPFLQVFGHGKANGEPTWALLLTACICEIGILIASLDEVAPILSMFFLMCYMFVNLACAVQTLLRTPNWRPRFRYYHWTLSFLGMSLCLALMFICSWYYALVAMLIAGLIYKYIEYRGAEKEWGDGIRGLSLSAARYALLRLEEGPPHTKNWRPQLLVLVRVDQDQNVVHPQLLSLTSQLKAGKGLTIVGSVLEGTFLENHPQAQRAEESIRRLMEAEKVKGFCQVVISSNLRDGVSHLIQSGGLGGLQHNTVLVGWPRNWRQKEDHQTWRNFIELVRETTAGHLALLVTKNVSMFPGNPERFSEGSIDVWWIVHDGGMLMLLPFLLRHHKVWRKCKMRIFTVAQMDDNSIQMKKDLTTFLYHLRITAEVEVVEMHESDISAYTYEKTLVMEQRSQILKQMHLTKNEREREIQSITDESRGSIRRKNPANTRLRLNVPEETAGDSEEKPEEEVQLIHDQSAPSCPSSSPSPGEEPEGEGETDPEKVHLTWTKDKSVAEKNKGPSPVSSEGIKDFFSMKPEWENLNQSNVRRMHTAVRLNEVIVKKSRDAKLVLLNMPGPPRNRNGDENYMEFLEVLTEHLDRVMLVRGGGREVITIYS
RGS4 block: inhibitors of human RGS4; 310,000 compounds, 0.45% hits; AID 463165; HEK293 M3R/RGS4 inducible, Fluo-4 calcium flux; active compounds read high; triggered by carbachol at its EC20; B-score at 10 µM;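 active means B-score, a plate-corrected calcium signal, over three deviations above library mean, with baseline fluorescence within five deviations of library mean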;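 further: RGS4 expression induced by doxycycline in cells with stable M3 receptor; B-score is computed from the integrated fluorescence ratio over baseline after carbachol; higher B-score means a larger calcium signal and so more RGS4 inhibition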
MrgX1 antag conf: reconfirmed antagonist of human MrgX1 receptor signaling; MrgX1-HEK293, BAM8-22 calcium flux, Fluo-4; active compounds read low; 2,300 compounds, 19% hits; shares compounds with MrgX1 antagonist; remaining BAM8-22 calcium response % of control (active compounds read low), % at 10 µM; AID 602420;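 active means remaining agonist calcium response no higher than 100% minus 3 SD of agonist-only control wells, with starting fluorescence near control levels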;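 further: agonist BAM8-22 given at a near maximal EC90 to ECmax level; peak minus minimum fluorescence divided by baseline after agonist addition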
HEK293 Ca flux: MrgX1 antagonist counter-screen hit in parental HEK293 cells. fluorescence ratio F(max-min)/F0 at 10 µM. shares compounds with MrgX1 antagonist. 4,000 compounds, 2% hits. Fluo-4 calcium fluorescence, FDSS. AID 624111;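 active means duplicate-averaged calcium fluorescence ratio at least three times the standard deviation of buffer wells, a nonspecific response in parental cells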
HEK293 Ca counter: counter-screen for MrgX1 allosteric activators: effect in parental HEK293 cells; shares compounds with MrgX1 antagonist; parental HEK293 calcium flux, Fluo-4 fluorescence ratio; active compounds read high; fluorescence ratio F(max-min)/F0 at 10 µM; 4,000 compounds, 0.4% hits; AID 624114;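 active means calcium fluorescence ratio, averaged over duplicates, at least 3 SD of the buffer-well ratio, meaning a nonspecific response in receptor-free cells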;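 further: untransfected parental HEK293 lacking MrgX1 used as counterscreen for MrgX1 allosteric activators; fluorescence change taken during the second addition on a kinetic imager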
HEK293 Ca cntr2: counter-screen for MrgX1 activators: effect in parental HEK293 cells; shares compounds with MrgX1 antagonist; Fluo-4 calcium fluorescence (FDSS); active compounds read high; fluorescence ratio F(max-min)/F0 at 10 µM; 4,000 compounds, 8.7% hits; AID 624115;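 active means calcium fluorescence ratio at least three times the spread of buffer wells, meaning a non-specific response in parental cells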
The depositor's hits bear a star.

Results for O=C(Nc1ccncc1)c1cncc(Br)c1 ?
MrgX1 antagonist: -5.4*; MrgX1 ag: inactive; MrgX1 PAM: inactive; RGS4 pot: inactive; RGS4 block: inactive; MrgX1 antag conf: inactive; HEK293 Ca flux: inactive; HEK293 Ca counter: inactive; HEK293 Ca cntr2: inactive

How did CC(=O)NC(=S)Nc1cc(C(F)(F)F)ccc1N1CCOCC1 do in these assays?
MrgX1 antagonist: inactive; MrgX1 ag: inactive; MrgX1 PAM: inactive; RGS4 pot: inactive; Cl transport mod: 0.28; RGS4 block: inactive

Results for CCCn1c2ccccc2c2nc3ccccc3nc21 ?
MrgX1 antagonist: inactive; MrgX1 ag: inactive; MrgX1 PAM: inactive; RGS4 pot: inactive; Cl transport mod: 0.17; RGS4 block: inactive

What do the screens show for `COc1ccc(C2SCC(=O)N2CC23CC4CC(CC(C4)C2)C3)cc1` (centres undefined)?
MrgX1 antagonist: -5.2*; MrgX1 ag: inactive; MrgX1 PAM: inactive; RGS4 pot: inactive; Cl transport mod: -0.35; RGS4 block: inactive; MrgX1 antag conf: inactive; HEK293 Ca flux: inactive; HEK293 Ca counter: inactive; HEK293 Ca cntr2: inactive

What do the screens show for `Cc1cccc(NC(=O)C2C3CCCCC32)c1` (centres undefined)?
MrgX1 antagonist: inactive; MrgX1 ag: inactive; MrgX1 PAM: inactive; RGS4 pot: inactive; RGS4 block: inactive

How did CCc1c(C)sc(NC(=O)c2ccoc2C)c1C(N)=O do in these assays?
MrgX1 antagonist: -5.9*; MrgX1 ag: inactive; MrgX1 PAM: inactive; RGS4 pot: inactive; RGS4 block: inactive; MrgX1 antag conf: inactive; HEK293 Ca flux: inactive; HEK293 Ca counter: inactive; HEK293 Ca cntr2: inactive

What do the screens show for `CCCn1c(=O)c2c(nc3n2CCCN3CCc2ccc(OC)c(OC)c2)n(C)c1=O`?
MrgX1 antagonist: -4.8*; MrgX1 ag: inactive; MrgX1 PAM: inactive; RGS4 pot: inactive; RGS4 block: inactive; MrgX1 antag conf: inactive; HEK293 Ca flux: inactive; HEK293 Ca counter: inactive; HEK293 Ca cntr2: inactive

What do the screens show for `S=C(Nc1ccc(Cl)cc1)Nc1cccc2cnccc12`?
MrgX1 antagonist: -5.2*; MrgX1 ag: inactive; MrgX1 PAM: inactive; RGS4 pot: inactive; Cl transport mod: 0.061; RGS4 block: inactive; MrgX1 antag conf: inactive; HEK293 Ca flux: inactive; HEK293 Ca counter: inactive; HEK293 Ca cntr2: inactive

Results for Cc1nnc(NC(=O)c2ccc(S(=O)(=O)N3CCCCCC3)cc2)o1 ?
MrgX1 antagonist: -12*; MrgX1 ag: inactive; MrgX1 PAM: inactive; RGS4 pot: inactive; Cl transport mod: 0.00034; RGS4 block: inactive; MrgX1 antag conf: inactive; HEK293 Ca flux: inactive; HEK293 Ca counter: inactive; HEK293 Ca cntr2: inactive

Results for O=c1[nH]c(=O)n(C2OC(CO)C(O)C2O)cc1Br (centres undefined) ?
MrgX1 antagonist: inactive; MrgX1 ag: inactive; MrgX1 PAM: inactive; RGS4 pot: inactive; RGS4 block: inactive

How did O=C(NCC1CCCCC1)c1cccnc1Cl do in these assays?
MrgX1 antagonist: inactive; MrgX1 ag: inactive; MrgX1 PAM: inactive; RGS4 pot: inactive; RGS4 block: inactive
